# Assay results: ChEMBL document CHEMBL3797186, “Single Residue Substitutions That Confer Voltage-Gated Sodium Ion Channel Subtype Selectivity in the NaV1.7 Inhibitory Peptide GpTx-1” (J Med Chem, 2016)
# Positions of bridges follow the written chain, without caps; N, C: chain ends. Residues, ends and D or L forms follow the SMILES beside them.
# Molecular target: Sodium channel protein type 5 subunit alpha (Homo sapiens, UniProt Q14524)
# Experiment: Inhibition of human Nav1.5 expressed in HEK293 cells assessed as inward peak current by ion-works quattro patch clamp electrophysiology method
# Assay type: cell-based
# Procedure, shortened: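 Stable HEK293 line expressing human NaV1.5, recorded by population patch clamp on the IonWorks Quattro.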
# Sodium channel protein type 5 subunit alpha, sequence (Q14524 whole entry): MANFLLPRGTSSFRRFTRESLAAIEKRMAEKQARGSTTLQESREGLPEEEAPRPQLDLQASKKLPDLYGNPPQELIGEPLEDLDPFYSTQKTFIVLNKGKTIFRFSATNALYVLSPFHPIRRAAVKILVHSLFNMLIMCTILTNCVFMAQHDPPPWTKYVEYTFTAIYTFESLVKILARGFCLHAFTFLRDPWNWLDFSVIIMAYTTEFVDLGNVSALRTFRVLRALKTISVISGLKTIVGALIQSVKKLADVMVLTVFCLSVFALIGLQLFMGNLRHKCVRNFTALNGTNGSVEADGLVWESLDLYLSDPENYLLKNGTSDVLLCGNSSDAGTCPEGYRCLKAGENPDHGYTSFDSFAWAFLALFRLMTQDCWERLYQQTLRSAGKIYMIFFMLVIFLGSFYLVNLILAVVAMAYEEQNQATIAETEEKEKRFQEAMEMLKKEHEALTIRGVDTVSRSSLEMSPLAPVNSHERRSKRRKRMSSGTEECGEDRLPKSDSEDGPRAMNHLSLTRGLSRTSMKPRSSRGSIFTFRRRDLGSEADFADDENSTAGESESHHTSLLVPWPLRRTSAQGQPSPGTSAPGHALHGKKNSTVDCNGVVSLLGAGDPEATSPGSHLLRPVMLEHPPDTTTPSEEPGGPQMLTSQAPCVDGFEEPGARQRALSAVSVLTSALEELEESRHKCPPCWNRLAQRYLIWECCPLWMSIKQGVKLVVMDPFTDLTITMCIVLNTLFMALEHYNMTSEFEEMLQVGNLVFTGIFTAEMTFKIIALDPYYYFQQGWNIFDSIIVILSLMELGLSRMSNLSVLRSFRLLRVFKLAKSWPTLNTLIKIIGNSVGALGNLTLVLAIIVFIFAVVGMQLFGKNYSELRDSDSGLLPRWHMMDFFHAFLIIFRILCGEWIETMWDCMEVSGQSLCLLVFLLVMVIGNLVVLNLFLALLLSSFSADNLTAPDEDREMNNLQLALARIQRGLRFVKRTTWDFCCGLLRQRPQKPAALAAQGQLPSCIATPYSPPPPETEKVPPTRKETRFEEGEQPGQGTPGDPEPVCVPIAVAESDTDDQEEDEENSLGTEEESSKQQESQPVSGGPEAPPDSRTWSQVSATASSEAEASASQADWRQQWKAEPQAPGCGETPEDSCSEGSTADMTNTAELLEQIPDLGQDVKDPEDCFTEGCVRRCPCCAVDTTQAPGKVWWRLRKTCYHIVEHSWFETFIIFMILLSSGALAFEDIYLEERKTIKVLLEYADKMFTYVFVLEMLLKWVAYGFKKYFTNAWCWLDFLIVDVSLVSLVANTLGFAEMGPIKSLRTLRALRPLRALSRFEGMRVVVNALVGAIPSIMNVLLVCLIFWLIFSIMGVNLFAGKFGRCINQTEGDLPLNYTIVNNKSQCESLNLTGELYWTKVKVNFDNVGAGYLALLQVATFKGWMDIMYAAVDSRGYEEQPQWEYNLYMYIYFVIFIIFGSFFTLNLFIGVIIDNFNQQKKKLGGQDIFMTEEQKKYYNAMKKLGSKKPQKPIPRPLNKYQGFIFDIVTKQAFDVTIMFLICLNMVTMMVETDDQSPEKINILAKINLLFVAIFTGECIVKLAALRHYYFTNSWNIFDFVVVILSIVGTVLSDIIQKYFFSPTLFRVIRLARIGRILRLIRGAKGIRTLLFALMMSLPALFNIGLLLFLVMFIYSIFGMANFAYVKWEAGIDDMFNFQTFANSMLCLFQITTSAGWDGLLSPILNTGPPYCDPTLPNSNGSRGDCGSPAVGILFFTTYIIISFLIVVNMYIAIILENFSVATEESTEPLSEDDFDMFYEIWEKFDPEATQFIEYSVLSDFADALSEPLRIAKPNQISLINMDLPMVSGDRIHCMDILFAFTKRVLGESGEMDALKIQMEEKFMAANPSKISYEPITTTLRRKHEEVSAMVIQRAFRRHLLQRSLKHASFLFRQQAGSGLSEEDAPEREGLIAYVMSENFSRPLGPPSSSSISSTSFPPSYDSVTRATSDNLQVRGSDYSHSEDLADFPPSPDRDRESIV
row,SMILES,IC50 [µM]
1,"CC[C@H](C)[C@@H]1NC(=O)[C@@H]2CSSC[C@@H]3NC(=O)[C@H](C(C)C)NC(=O)[C@H](CC(C)C)NC(=O)[C@H](CCCNC(=N)N)NC(=O)[C@@H]4CCCN4C(=O)[C@H](CCCNC(=N)N)NC(=O)[C@H](CSSC[C@H](NC(=O)[C@@H](N)CC(=O)O)C(=O)N[C@@H](CC(C)C)C(=O)NCC(=O)N[C@@H](Cc4ccccc4)C(=O)N[C@@H](CCSC)C(=O)N[C@@H](CCCNC(=N)N)C(=O)N[C@@H](CCCCN)C(=O)N2)NC(=O)[C@H](CSSC[C@@H](C(=O)N[C@@H](CCCCN)C(=O)N[C@@H](Cc2ccc(O)cc2)C(=O)N[C@H](C(=O)N[C@@H](Cc2ccccc2)C(N)=O)C(C)C)NC(=O)[C@H](Cc2c[nH]c4ccccc24)NC(=O)[C@H](CCCCN)NC(=O)[C@H](Cc2cnc[nH]2)NC(=O)[C@H]([C@@H](C)O)NC(=O)[C@H](CCCNC(=N)N)NC(=O)[C@H](CO)NC3=O)NC(=O)[C@H](CCCCN)NC(=O)[C@H](CC(=O)O)NC(=O)[C@H](CC(N)=O)NC(=O)[C@H](CC(=O)O)NC(=O)[C@@H]2CCCN2C1=O (H-DCLGFMRKCIPDNDKCCRPRLVCSRTHKWCKYVF-NH2; disulfide 2-17, 9-23, 16-30)",> 5
2,"CC[C@H](C)[C@@H]1NC(=O)[C@@H]2CSSC[C@@H]3NC(=O)[C@H](C(C)C)NC(=O)[C@H](CC(C)C)NC(=O)[C@H](CC(N)=O)NC(=O)[C@@H]4CCCN4C(=O)[C@H](CCCNC(=N)N)NC(=O)[C@H](CSSC[C@H](NC(=O)[C@@H](N)CC(=O)O)C(=O)N[C@@H](CC(C)C)C(=O)NCC(=O)N[C@@H](Cc4ccccc4)C(=O)N[C@@H](CCSC)C(=O)N[C@@H](CCCNC(=N)N)C(=O)N[C@@H](CCCCN)C(=O)N2)NC(=O)[C@H](CSSC[C@@H](C(=O)N[C@@H](CCCCN)C(=O)N[C@@H](Cc2ccc(O)cc2)C(=O)N[C@@H](CCC(=O)O)C(=O)N[C@@H](Cc2ccccc2)C(N)=O)NC(=O)[C@H](Cc2c[nH]c4ccccc24)NC(=O)[C@H](CCCCN)NC(=O)[C@H](Cc2cnc[nH]2)NC(=O)[C@H]([C@@H](C)O)NC(=O)[C@H](CCCNC(=N)N)NC(=O)[C@H](CO)NC3=O)NC(=O)[C@H](CCCCN)NC(=O)[C@H](CC(=O)O)NC(=O)[C@H](CC(N)=O)NC(=O)[C@H](CC(=O)O)NC(=O)[C@@H]2CCCN2C1=O (H-DCLGFMRKCIPDNDKCCRPNLVCSRTHKWCKYEF-NH2; disulfide 2-17, 9-23, 16-30)",> 5
3,"CC[C@H](C)[C@@H]1NC(=O)[C@@H]2CSSC[C@@H]3NC(=O)[C@H](C(C)C)NC(=O)[C@H](CC(C)C)NC(=O)[C@H](CC(N)=O)NC(=O)[C@@H]4CCCN4C(=O)[C@H](CCCNC(=N)N)NC(=O)[C@H](CSSC[C@H](NC(=O)[C@@H](N)CC(=O)O)C(=O)N[C@@H](CC(C)C)C(=O)N[C@@H](Cc4c[nH]c5ccccc45)C(=O)N[C@@H](Cc4ccccc4)C(=O)N[C@@H](CCSC)C(=O)N[C@@H](CCCNC(=N)N)C(=O)N[C@@H](CCCCN)C(=O)N2)NC(=O)[C@H](CSSC[C@@H](C(=O)N[C@@H](CCCCN)C(=O)N[C@@H](Cc2ccc(O)cc2)C(=O)N[C@H](C(=O)N[C@@H](Cc2ccccc2)C(N)=O)C(C)C)NC(=O)[C@H](Cc2c[nH]c4ccccc24)NC(=O)[C@H](CCCCN)NC(=O)[C@H](Cc2cnc[nH]2)NC(=O)[C@H]([C@@H](C)O)NC(=O)[C@H](CCCNC(=N)N)NC(=O)[C@H](CO)NC3=O)NC(=O)[C@H](CCCCN)NC(=O)[C@H](CC(=O)O)NC(=O)[C@H](CC(N)=O)NC(=O)[C@H](CC(=O)O)NC(=O)[C@@H]2CCCN2C1=O (H-DCLWFMRKCIPDNDKCCRPNLVCSRTHKWCKYVF-NH2; disulfide 2-17, 9-23, 16-30)",> 5
4,"CC[C@H](C)[C@@H]1NC(=O)[C@@H]2CSSC[C@@H]3NC(=O)[C@H](C(C)C)NC(=O)[C@H](CC(C)C)NC(=O)[C@H](CC(N)=O)NC(=O)[C@@H]4CCCN4C(=O)[C@H](CCCNC(=N)N)NC(=O)[C@H](CSSC[C@H](NC(=O)[C@@H](N)CC(=O)O)C(=O)N[C@@H](CCCNC(=N)N)C(=O)NCC(=O)N[C@@H](Cc4ccccc4)C(=O)N[C@@H](CCSC)C(=O)N[C@@H](CCCNC(=N)N)C(=O)N[C@@H](CCCCN)C(=O)N2)NC(=O)[C@H](CSSC[C@@H](C(=O)N[C@@H](CCCCN)C(=O)N[C@@H](Cc2ccc(O)cc2)C(=O)N[C@H](C(=O)N[C@@H](Cc2ccccc2)C(N)=O)C(C)C)NC(=O)[C@H](Cc2c[nH]c4ccccc24)NC(=O)[C@H](CCCCN)NC(=O)[C@H](Cc2cnc[nH]2)NC(=O)[C@H]([C@@H](C)O)NC(=O)[C@H](CCCNC(=N)N)NC(=O)[C@H](CO)NC3=O)NC(=O)[C@H](CCCCN)NC(=O)[C@H](CC(=O)O)NC(=O)[C@H](CC(N)=O)NC(=O)[C@H](CC(=O)O)NC(=O)[C@@H]2CCCN2C1=O (H-DCRGFMRKCIPDNDKCCRPNLVCSRTHKWCKYVF-NH2; disulfide 2-17, 9-23, 16-30)",> 5
5,"CSCC[C@@H]1NC(=O)[C@H](Cc2ccccc2)NC(=O)CNC(=O)[C@H](CC(C)C)NC(=O)[C@@H](NC(=O)[C@@H](N)CC(=O)O)CSSC[C@@H]2NC(=O)[C@@H]3CSSC[C@@H](C(=O)N[C@@H](CCCCN)C(=O)N[C@@H](Cc4ccc(O)cc4)C(=O)N[C@H](C(=O)N[C@@H](Cc4ccccc4)C(N)=O)C(C)C)NC(=O)[C@H](Cc4c[nH]c5ccccc45)NC(=O)[C@H](CCCCN)NC(=O)[C@H](Cc4cnc[nH]4)NC(=O)[C@H]([C@@H](C)O)NC(=O)[C@H](CCCNC(=N)N)NC(=O)[C@H](CO)NC(=O)[C@H](CSSC[C@H](NC(=O)[C@H](CCCCN)NC(=O)[C@H](CCCNC(=N)N)NC1=O)C(=O)N[C@@H]([C@@H](C)O)C(=O)N1CCC[C@H]1C(=O)N[C@@H](CC(=O)O)C(=O)N[C@@H](CC(N)=O)C(=O)N[C@@H](CC(=O)O)C(=O)N[C@@H](CCCCN)C(=O)N3)NC(=O)[C@H](C(C)C)NC(=O)[C@H](CC(C)C)NC(=O)[C@H](CC(N)=O)NC(=O)[C@@H]1CCCN1C(=O)[C@H](CCCNC(=N)N)NC2=O (H-DCLGFMRKCTPDNDKCCRPNLVCSRTHKWCKYVF-NH2; disulfide 2-17, 9-23, 16-30)",> 5
6,"CSCC[C@@H]1NC(=O)[C@H](Cc2ccccc2)NC(=O)CNC(=O)[C@H](CC(C)C)NC(=O)[C@@H](NC(=O)[C@@H](N)CC(=O)O)CSSC[C@@H]2NC(=O)[C@@H]3CSSC[C@@H](C(=O)N[C@@H](CCCCN)C(=O)N[C@@H](Cc4ccc(O)cc4)C(=O)N[C@H](C(=O)N[C@@H](Cc4ccccc4)C(N)=O)C(C)C)NC(=O)[C@H](Cc4c[nH]c5ccccc45)NC(=O)[C@H](CCCCN)NC(=O)[C@H](Cc4cnc[nH]4)NC(=O)[C@H]([C@@H](C)O)NC(=O)[C@H](CCCNC(=N)N)NC(=O)[C@H](CO)NC(=O)[C@H](CSSC[C@H](NC(=O)[C@H](CCCCN)NC(=O)[C@H](CCCNC(=N)N)NC1=O)C(=O)N[C@@H](Cc1ccccc1)C(=O)N1CCC[C@H]1C(=O)N[C@@H](CC(=O)O)C(=O)N[C@@H](CC(N)=O)C(=O)N[C@@H](CC(=O)O)C(=O)N[C@@H](CCCCN)C(=O)N3)NC(=O)[C@H](C(C)C)NC(=O)[C@H](CC(C)C)NC(=O)[C@H](CC(N)=O)NC(=O)[C@@H]1CCCN1C(=O)[C@H](CCCNC(=N)N)NC2=O (H-DCLGFMRKCFPDNDKCCRPNLVCSRTHKWCKYVF-NH2; disulfide 2-17, 9-23, 16-30)",> 5
7,"CC[C@H](C)[C@@H]1NC(=O)[C@@H]2CSSC[C@@H]3NC(=O)[C@H](C(C)C)NC(=O)[C@H](CC(C)C)NC(=O)[C@H](CC(N)=O)NC(=O)[C@@H]4CCCN4C(=O)[C@H](CCCNC(=N)N)NC(=O)[C@H](CSSC[C@H](NC(=O)[C@@H](N)CC(=O)O)C(=O)N[C@@H](CC(C)C)C(=O)NCC(=O)N[C@@H](Cc4ccccc4)C(=O)N[C@@H](CCC(=O)O)C(=O)N[C@@H](CCCNC(=N)N)C(=O)N[C@@H](CCCCN)C(=O)N2)NC(=O)[C@H](CSSC[C@@H](C(=O)N[C@@H](CCCCN)C(=O)N[C@@H](Cc2ccc(O)cc2)C(=O)N[C@H](C(=O)N[C@@H](Cc2ccccc2)C(N)=O)C(C)C)NC(=O)[C@H](Cc2c[nH]c4ccccc24)NC(=O)[C@H](CCCCN)NC(=O)[C@H](Cc2cnc[nH]2)NC(=O)[C@H]([C@@H](C)O)NC(=O)[C@H](CCCNC(=N)N)NC(=O)[C@H](CO)NC3=O)NC(=O)[C@H](CCCCN)NC(=O)[C@H](CC(=O)O)NC(=O)[C@H](CC(N)=O)NC(=O)[C@H](CC(=O)O)NC(=O)[C@@H]2CCCN2C1=O (H-DCLGFERKCIPDNDKCCRPNLVCSRTHKWCKYVF-NH2; disulfide 2-17, 9-23, 16-30)",> 5
8,"CC[C@H](C)[C@@H]1NC(=O)[C@@H]2CSSC[C@@H]3NC(=O)[C@H](C(C)C)NC(=O)[C@H](CC(C)C)NC(=O)[C@H](CC(N)=O)NC(=O)[C@@H]4CCCN4C(=O)[C@H](CCCNC(=N)N)NC(=O)[C@H](CSSC[C@H](NC(=O)[C@@H](N)CC(=O)O)C(=O)N[C@@H](CC(C)C)C(=O)NCC(=O)N[C@@H](Cc4ccccc4)C(=O)N[C@@H](CCSC)C(=O)N[C@@H](CCCNC(=N)N)C(=O)N[C@@H](CCCCN)C(=O)N2)NC(=O)[C@H](CSSC[C@@H](C(=O)N[C@@H](CCCCN)C(=O)N[C@@H](Cc2ccc(O)cc2)C(=O)N[C@H](C(=O)N[C@@H](Cc2ccccc2)C(N)=O)C(C)C)NC(=O)[C@H](Cc2c[nH]c4ccccc24)NC(=O)[C@H](CCCCN)NC(=O)[C@H](Cc2cnc[nH]2)NC(=O)[C@H]([C@@H](C)O)NC(=O)[C@H](CCCNC(=N)N)NC(=O)[C@H](CO)NC3=O)NC(=O)[C@H](CCCCN)NC(=O)[C@H](CC(=O)O)NC(=O)[C@H](CCCCN)NC(=O)[C@H](CC(=O)O)NC(=O)[C@@H]2CCCN2C1=O (H-DCLGFMRKCIPDKDKCCRPNLVCSRTHKWCKYVF-NH2; disulfide 2-17, 9-23, 16-30)",> 5
